Sampled rows, rich in hits. Any-hit rate of the full collection: about 1.3%.
Diaphorase inh – inhibits diaphorase or chemically oxidizes, flagging diaphorase assay artifacts | diaphorase resazurin-to-resorufin fluorescence, NADH, 16 min; bacterial (C. kluyveri) enzyme, not human | inhibition, % at 20 µM | 190,000 tested, 0.69% active | AID 1217;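 active = primary screen inhibition at 20 µM above a set limit, cut at about 50% in these data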;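 also: plate controls were DMSO with full reaction for no effect and wells lacking NADH for full effect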
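System: Diaphorase enzyme from Clostridium kluyveri | Amount: Enzyme working solution with 0.14 U/mL diaphorase | Benchmarks: No-NADH positive control and DMSO neutral control | Signal: Fluorescence of resorufin formed from resazurin, Ex 544/Em 590 nm | Schedule: 16-min room-temperature incubation before reading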
PfGluPho inh – PfG6PD (Plasmodium falciparum) enzyme inhibition. inhibition, % at 20 µM. PfGluPho enzyme, NADPH resazurin-diaphorase fluorescence. 350,000 tested, 0.78% active;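 active = inhibition reaching at least a set limit at 20 µM in the primary screen, cut at about 59% in these data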;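 also: 0% = DMSO wells with substrate and 100% = DMSO wells lacking glucose-6-phosphate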
HKDC1 inhibitor – blocks human hexokinase HKDC1 activity | recombinant HKDC1, G6PDH/diaphorase resazurin coupled fluorescence | inhibition, % at 20 µM | 340,000 tested, 0.16% active | AID 493160;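 active = inhibition above about 35% when tested at 20 µM, limit read from the data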;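 also: plate controls were DMSO wells with enzyme for no effect and DMSO wells lacking enzyme for full effect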
Target sequence (Q2TB90 whole entry, looked up): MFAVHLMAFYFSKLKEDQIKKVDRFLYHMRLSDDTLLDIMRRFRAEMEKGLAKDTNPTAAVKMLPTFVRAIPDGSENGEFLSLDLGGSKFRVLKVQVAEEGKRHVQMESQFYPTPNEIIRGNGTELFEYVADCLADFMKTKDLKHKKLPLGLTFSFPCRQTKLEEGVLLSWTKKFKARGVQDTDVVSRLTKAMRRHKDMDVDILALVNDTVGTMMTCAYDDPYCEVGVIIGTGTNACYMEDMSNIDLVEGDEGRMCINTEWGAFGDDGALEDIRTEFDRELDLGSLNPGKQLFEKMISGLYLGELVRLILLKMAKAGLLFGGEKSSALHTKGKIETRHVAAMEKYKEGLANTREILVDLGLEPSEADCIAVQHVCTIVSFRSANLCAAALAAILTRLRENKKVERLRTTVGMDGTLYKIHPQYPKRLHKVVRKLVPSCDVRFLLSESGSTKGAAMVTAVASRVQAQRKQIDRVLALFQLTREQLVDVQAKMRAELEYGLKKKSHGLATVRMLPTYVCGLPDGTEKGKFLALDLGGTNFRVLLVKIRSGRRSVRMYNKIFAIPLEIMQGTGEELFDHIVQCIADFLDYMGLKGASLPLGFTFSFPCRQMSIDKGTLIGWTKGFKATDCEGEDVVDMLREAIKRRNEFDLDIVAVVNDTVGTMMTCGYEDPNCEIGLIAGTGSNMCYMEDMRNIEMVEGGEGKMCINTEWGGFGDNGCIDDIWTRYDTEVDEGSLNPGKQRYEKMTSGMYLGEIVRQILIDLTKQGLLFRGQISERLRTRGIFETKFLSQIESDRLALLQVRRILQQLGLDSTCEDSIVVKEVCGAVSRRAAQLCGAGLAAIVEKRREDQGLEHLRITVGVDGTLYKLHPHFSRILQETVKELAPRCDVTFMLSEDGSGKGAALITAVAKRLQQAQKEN
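test system = in-house recombinant HK5 (HKDC1) enzyme | amount = HKDC1 at 5 µg/mL | control set = DMSO-enzyme wells negative, buffer-substituted wells positive | compound = one dose of 20 µM, 1% DMSO | schedule = reaction time 90 min, room temperature, protected from light | technique = resorufin fluorescence at 613 nm | reagent = glucose with 1 mM ATP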
G6PDH CS – counter-screen for G6PDH assay hits: L. mesenteroides G6PDH inhibition; Purified L. mesenteroides G6PDH, diaphorase/resazurin coupled fluorescence, 45 min; inhibition, % at 5 µM; 200,000 tested, 0.12% active; AID 1020; in the data active = inhibition above about 50%
PfG6PD confirm – PfG6PD inhibition, single-dose confirmed. inhibition, % at 20 µM. recombinant PfGluPho, NADPH-diaphorase-resazurin fluorescence. AID 504753. 2,400 tested, 34% active. shares compounds with PfGluPho inh;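 active = inhibition of at least 50% at 20 µM in any single replicate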;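 also: 0% = DMSO with substrate and 100% = DMSO lacking glucose-6-phosphate substrate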
Diaphorase 10uM – inhibits diaphorase or oxidizes, flagging false PfG6PD hits | shares compounds with PfGluPho inh | diaphorase-coupled resazurin reduction, fluorescence, NADPH 10 uM | inhibition, % at 20 µM | 820 tested, 39% active | AID 504862;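 active = average inhibition reaching 50% or more with the compound at 20 µM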;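 also: resorufin red fluorescence formed as diaphorase reduces resazurin using NADPH; 0% = DMSO with enzyme and 100% = DMSO without enzyme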
Diaphorase 30uM – inhibits diaphorase or oxidizes, flagging false PfG6PD hits | Diaphorase/resazurin coupled assay, resorufin fluorescence, 30 uM NADPH | 820 tested, 29% active | shares compounds with PfGluPho inh | inhibition, % at 20 µM;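 active = inhibition averaging 50% or more, tested at 20 µM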;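 also: 0% = DMSO with enzyme and 100% = DMSO wells lacking diaphorase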
Active calls of the source: *; . = no result shown.

SMILES	Diaphorase inh	PfGluPho inh	HKDC1 inhibitor	G6PDH CS	PfG6PD confirm	others
COc1ccc(CNC(=O)C2CCCN2C(=O)Nc2cccc(Cl)c2)cc1 (configuration not stated)	.	-14	.	.	.
NC(=O)c1sc2nc(N3CCOCC3)c3c(c2c1N)CCCC3	32	66*	11	5	12
O=[N+]([O-])c1cccc(-c2nc3ccc([N+](=O)[O-])cc3[nH]2)c1	-6	108*	1	4	72*	Diaphorase 10uM=60*;Diaphorase 30uM=59*
COc1ccccc1-c1nnc(NC(=O)c2ccc3c(c2)OCO3)s1	6	10	-5	-8	.
CCOc1ccccc1NS(=O)(=O)c1c(C)noc1C	15	63*	0	30	54*	Diaphorase 10uM=45;Diaphorase 30uM=34
Cc1cc(C)nc(SSc2nc(C)cc(C)n2)n1	.	65*	-2	.	64*	Diaphorase 10uM=-5;Diaphorase 30uM=-14
COc1ccc(S(=O)(=O)N2CCCOC2CNC(=O)C(=O)NCc2ccncc2)cc1 (configuration not stated)	.	-6	-7	.	.
CN(C)c1ccc(/C=C/c2ccc3c4ccccc4ccc3[n+]2-c2ccccc2)cc1	68*	66*	26	-13	68*	Diaphorase 10uM=-16;Diaphorase 30uM=-4
Cc1sc2ncnc(N3CCC(C(=O)Nc4nnc(CC(C)C)s4)CC3)c2c1C	.	-25	4	.	.
CN(C)c1nc(=NCc2cccs2)ss1	.	60*	-27	.	49*	Diaphorase 10uM=4;Diaphorase 30uM=-4
Cc1cc(C(=O)CSc2nnc(-c3cccs3)o2)c(C)n1-c1ccccc1	29	79*	4	-35	43
C=CCN1C(=O)c2ccc(C(=O)OCC(=O)N(CC)c3c(N)n(Cc4ccccc4)c(=O)[nH]c3=O)cc2C1=O	.	-15	-3	.	.
O=C(CNC(=O)c1ccc([N+](=O)[O-])cc1)c1ccccc1	2	9	9	4	.
Cc1cc(OCC(=O)OCC(=O)NC2CCS(=O)(=O)C2)ccc1Cl (configuration not stated)	.	3	.	.	.
Cc1nn(-c2ccccn2)c2c1C(=O)C(Br)CC2 (configuration not stated)	82*	90*	11	33	-1
CCCNC(=O)c1csc2c1CCCCC2	0	12	2	5	.
CCn1c(=O)n(CC)c2cc(N3CCCC3)c(NC(=O)c3cccc(C)c3)cc21	.	71*	2	.	84*	Diaphorase 10uM=-10;Diaphorase 30uM=9
Cc1cc(NC(=O)CN2CCN(c3ccc(O)cc3)CC2)no1	31	68*	-1	11	36
O=C(c1ccc(Cl)c(S(=O)(=O)NCc2cccnc2)c1)N1CCCC1	.	-8	-6	.	.
COc1ccc(NS(=O)(=O)c2ccc(N3CCCC3)c(NC(=S)Nc3ccc(SC(F)F)cc3)c2)cc1	6	69*	-16	-14	37
CC(=O)c1c(C)[nH]c(-c2ccccc2)nc1=S	.	20	-1	.	.
CC(=O)NCCc1nc2cc(NC(=O)c3ccc([N+](=O)[O-])cc3)ccc2n1C	.	-3	0	.	.
Cc1cc2nc3c(=O)[nH]c(=O)[nH]c3nc2c([N+](=O)[O-])c1N	65*	50	26	30	40
COc1ccc(C(=O)Nc2sc3c(c2C#N)CCN(C(C)=O)C3)cc1	16	37	-6	6	.
Cc1nnc(Cc2ccco2)c2n[nH]c(C)c12	.	5	.	.	.
SMILES	Diaphorase inh	PfGluPho inh	HKDC1 inhibitor	G6PDH CS	PfG6PD confirm	others
S=C(c1ccc2c(c1)OCO2)N1CCN(c2cccc(Cl)c2)CC1	.	46	-3	.	.
CN1C/C(=C/c2ccncc2)C(=O)/C(=C/c2ccncc2)C1	.	-5	3	.	.
O=S(=O)(NCc1csc(-c2ccccc2)n1)c1ccc(Cl)s1	5	99*	1	18	48*	Diaphorase 10uM=43;Diaphorase 30uM=41
O=C(Nc1cc(S(=O)(=O)N2CCOCC2)ccc1N1CCCC1)c1ccc2c(c1)S(=O)(=O)c1ccccc1C2=O	20	74*	-12	-2	40
O=S(=O)(Nc1c(O)ccc2ccccc12)c1ccc(F)cc1	.	76*	29	.	40
Cc1cc(C(=O)Nc2nnc(C(F)(F)F)s2)no1	10	17	0	-17	.
Cc1ccc(S(=O)(=O)Nc2ccc(O)c(Sc3ncn[nH]3)c2)cc1	20	29	-5	7	.
COc1ccc(C(C#N)=C2C=CC(=NO)C=C2)cc1	.	61*	12	.	-10
Cn1c(=O)c2c(SCC(=O)N3CCOCC3)nc(-c3ccccc3Cl)nc2n(C)c1=O	.	0	-6	.	.
O=C1CN(c2ccccc2F)C(=O)CN1c1ccccc1F	10	-10	-6	1	.
CCOC(=O)c1cnc2ccc(OC)cc2c1Nc1ccc2c(c1)OCCO2	11	51	4	3	.
CCOc1ccc(S(=O)(=O)N2CCC(C(=O)Nc3ccc(C)c(S(=O)(=O)N4CCOCC4)c3)CC2)cc1	.	3	2	.	.
CC(C)C(=O)NC(=S)/C=C1/N(C)c2ccccc2C1(C)C	-3	13	-6	6	.
CC(=O)Nc1ccc(NC(=O)CSc2nc(=O)n(Cc3cccnc3)c3c2CCC3)cc1	.	-4	-2	.	.
CCS(=O)(=O)c1cc([N+](=O)[O-])c(Sc2ccccc2NC(C)=O)s1	.	62*	9	.	-8
Cc1nc(N2CCCCC2)c2sc(=S)n(C)c2n1	21	1	-4	-31	.
COc1ccccc1C(=O)NCCC(=O)Nc1ccc(S(=O)(=O)N2CCC(C)CC2)cc1	.	-2	8	.	.
COC(=O)c1cc2n(n1)CCN(Cc1ccc(C)cc1)C2=O	12	-10	-5	-8	.
NS(=O)(=O)c1ccc(Nc2nc(-c3ccc(O)cc3)cs2)cc1	14	70*	-2	13	11
Cc1ccc2nc(-c3ccc(NC(=S)NC4CC(C)(C)NC(C)(C)C4)cc3)sc2c1	-45	93*	-5	-5	111*	Diaphorase 10uM=-16;Diaphorase 30uM=-1
Cc1ccc(S(=O)(=O)N2CCN(C(=O)CN3CCN(c4ccc(O)cc4)CC3)CC2)cc1	.	64*	2	.	25
OCCc1c[nH]c2ccc(OCc3ccccc3)cc12	.	7	-5	.	.
Cc1c(Cl)cccc1NC(=O)C1Cc2ccccc2CN1C(=O)c1ccccc1 (configuration not stated)	7	81*	8	-10	36
O=c1c2ccccc2sn1-c1nccs1	51*	112*	0	2	115*	Diaphorase 10uM=-25;Diaphorase 30uM=-24
CCOc1ccccc1N1CSC2=C(C#N)C(c3c(OC)ccc4ccccc34)CC(=O)N2C1 (configuration not stated)	67*	74*	23	42	31
Cc1cccc(C)c1OCc1cc(C(=O)N(Cc2nccn2C)C(C)C)no1	.	-17	-5	.	.
COc1ccccc1-c1nnc(SCC(=O)N2CCCC2)o1	.	6	-5	.	.
COc1ccc2c(c1)C1(C)CC(C)(C)N2C(=O)N1c1ccccc1 (configuration not stated)	14	73*	4	18	47
O=[N+]([O-])c1cc2no[n+]([O-])c2cc1N1CCCCC1	.	129*	0	.	111*	Diaphorase 10uM=80*;Diaphorase 30uM=58*
Cc1cc(C)n(C(C)CC(=O)Nc2ccc3c(c2)OCCO3)n1 (configuration not stated)	.	26	-5	.	.
